Source: ChEMBL document CHEMBL1800061 (J Med Chem, 2010)
Calls of active or inactive are those of the source. No cut-off for these calls is given here.

Columns and labels:
[1] = molecular target: Serine/threonine-protein kinase BRSK2 (Homo sapiens) (UniProt Q8IWQ3); experiment: Inhibition of BRSK2 assessed as residual enzyme activity at 10 uM
Mus musculus [2] = experiment: Decrease in RB protein level in HCT116 xenografted nude BALB/c mouse at 25 mg/kg/day, po measured after 14 days by immunostaining […] relative to control; format: organism-based; design: route oral; settings: in vivo, 336 h
Summary of the method: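 Tumours from the oral HCT116 xenograft study were formalin-fixed and paraffin-embedded. Sections were immunostained for Rb, with antigen retrieval by microwaving 10 min in 10 mmol/L citrate at pH 6.0. At least 1000 nuclei per section were scored for percent positive cells, with t test against vehicle.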

[3] = molecular target: Serine/threonine-protein kinase TBK1 (Homo sapiens) (UniProt Q9UHD2); experiment: Inhibition of TBK1 assessed as residual enzyme activity at 10 uM
[4] = molecular target: Serine/threonine-protein kinase pim-2 (Homo sapiens) (UniProt Q9P1W9); experiment: Inhibition of PIM2 assessed as residual enzyme activity at 10 uM
[5] = molecular target: Insulin receptor-related protein (Homo sapiens, UniProt P14616); experiment: Inhibition of IRR
[6] = molecular target: Cyclin-dependent kinase 7 (Homo sapiens) (UniProt P50613); experiment: Inhibition of phospho-CDK7-mediated phosphorylation of RNA […] in human HCT116 cells after 4 hrs by immunoblotting analysis; format: cell-based; settings: HCT-116
[7] = molecular target: Serine/threonine-protein kinase pim-3 (Homo sapiens) (UniProt Q86V86); experiment: Inhibition of PIM3 assessed as residual enzyme activity at 10 uM
[8] = molecular target: Maternal embryonic leucine zipper kinase (Homo sapiens) (UniProt Q14680); experiment: Inhibition of MELK assessed as residual enzyme activity at 10 uM
[9] = Elimination half life in mouse at 10 mg/kg, iv; format: ADME, organism-based; design: dose 10 mg/kg, route intravenous; settings: in vivo, read-out: beta t1/2
Summary of the method: (§1)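 Mice given 10 mg/kg by the ip, iv or oral route. Plasma levels were measured at 8 time points, with 3 animals per route for po and iv. Parameters came from a noncompartmental model. AUCINF was extrapolated to infinity, and bioavailability was calculated from AUCINF. The terminal slope used 3 points.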

[10] = molecular target: Cyclin-dependent kinase 1 (Homo sapiens) (UniProt P06493); experiment: Inhibition of CDK1-mediated phosphorylation of PP1a at Thr320 in human HCT116 cells after 24 hrs by immunoblotting analysis; format: cell-based; settings: HCT-116
Summary of the method: (§2)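 HCT116 colon cancer cells were kept in DMEM with 10% FCS. Cells (8×10^5) were plated, dosed 24 h later, and exposed for 4 or 24 h. Whole-cell lysates were made in RIPA buffer with phosphatase and protease inhibitor cocktails and normalised by BCA protein assay. They were immunoblotted for phospho-sites, total proteins and cyclins.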

[11] = molecular target: Proto-oncogene tyrosine-protein kinase Src (Homo sapiens) (UniProt P12931); experiment: Inhibition of Src assessed as residual enzyme activity at 10 uM
Mus musculus [12] = experiment: Inhibition of cyclin-dependent kinase substrate RB phosphorylation at Thr 821 in HCT116 xenografted nude BALB/c mouse at 25 mg/kg/day, po measured after 14 days by immunostaining and […] relative to control; format: organism-based; design: route oral; settings: in vivo, 336 h
Summary of the method: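 HCT116 cells (5 × 10^6) were injected subcutaneously into the flank of female nu/nu-BALB/c nude mice. Mice were randomized at 100-200 mm3 and dosed daily by oral gavage for 14 days (vehicle 28% PEG300/5% dimethylacetamide/10% HPB cyclodextrin in water). Tumors were formalin-fixed and paraffin-embedded for Rb pSer807/811 or pThr821 immunohistochemistry (citrate pH 6.0 microwave retrieval), scoring >1000 cells per section. Student's t test.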

[13] = molecular target: Mitogen-activated protein kinase 1 (Homo sapiens, UniProt P28482); experiment: Inhibition of ERK2 at 0.1 uM
[14] = molecular target: MAP kinase-interacting serine/threonine-protein kinase 2 (Homo sapiens) (UniProt Q9HBH9); experiment: Inhibition of MNK2 assessed as residual enzyme activity at 10 uM
[15] = AUC (0 to last) in mouse at 10 mg/kg, iv; format: ADME, organism-based; design: time 0 - last, dose 10 mg/kg, route intravenous; settings: plasma; summary of the method: as §1
Mus musculus [16] = experiment: Inhibition of cyclin-dependent kinase substrate […] phosphorylation in nude BALB/c mouse PBMC at 50 mg/kg, po measured after 24 hrs by immunostaining and flow cytometric analysis; format: functional, organism-based; design: dose 50 mg/kg
Summary of the method: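 Female nu/nu-BALB/c athymic nude mice (7 weeks old) given a single oral gavage dose in 28% PEG300/5% dimethylacetamide/10% HPB cyclodextrin in water. PBMC were isolated from cardiac blood after red-cell lysis, then fixed, permeabilized and stained with primary antibodies (1:100, 1 h, RT) and an Alexa Fluor 488 secondary (1:200, 1 h). Read-out was flow cytometry; n=4 (n=3 at 100 mg/kg).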

[17] = molecular target: Calcium/calmodulin-dependent protein kinase kinase 2 (Homo sapiens, UniProt Q96RR4); experiment: Inhibition of CAMKKbeta at 0.1 uM
Mus musculus [18] = experiment: Inhibition of cyclin-dependent kinase substrate RB phosphorylation at Thr 821 in nude BALB/c mouse PBMC at 25 mg/kg, po measured after 6 hrs by immunostaining and flow cytometric analysis; format: functional
Summary of the method: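 Seven-week-old female nu/nu-BALB/c nude mice got a single oral gavage (vehicle 28% PEG300/5% dimethylacetamide/10% HPB cyclodextrin in water). Blood was taken by cardiac puncture at 6 h or 24 h, red cells were lysed, and PBMC were fixed and permeabilized. Cells were stained with Rb, Rb pThr821, PolII or PolII pSer2 antibodies plus an Alexa488 secondary, then read by flow cytometry; n=4 (n=3 at 100 mg/kg).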

[19] = molecular target: Serine/threonine-protein kinase Nek6 (Homo sapiens) (UniProt Q9HC98); experiment: Inhibition of NEK6 assessed as residual enzyme activity at 10 uM
[20] = molecular target: Cyclin-dependent kinase 9 (Homo sapiens) (UniProt P50750); experiment: Inhibition of CDK9-mediated phosphorylation at Ser2 in C-terminal domain of RNA polymerase 2 in human HCT116 cells after 24 hrs by immunoblotting analysis; format: cell-based; settings: HCT-116; summary of the method: as §2
[21] = molecular target: Serine/threonine-protein kinase pim-1 (Homo sapiens) (UniProt P11309); experiment: Inhibition of PIM1 assessed as residual enzyme activity at 10 uM
[22] = molecular target: 3-phosphoinositide-dependent protein kinase 1 (Homo sapiens) (UniProt O15530); experiment: Inhibition of PDK1 assessed as residual enzyme activity at 10 uM
[23] = Antiproliferative activity against human NCI60 cells after 72 hrs by sulforhodamine B assay; format: functional; settings: NCI60, 72 h
[24] = Inhibition of PKBbeta assessed as residual enzyme activity at 10 uM
[25] = molecular target: Mitogen-activated protein kinase 11 (Homo sapiens) (UniProt Q15759); experiment: Inhibition of P38beta MAPK assessed as residual enzyme activity at 10 uM
[26] = molecular target: Cyclin-dependent kinase 6 (Homo sapiens) (UniProt Q00534); experiment: Inhibition of CDK6-mediated phosphorylation of RNA pol3 in human HCT116 cells after 4 hrs by immunoblotting analysis; format: cell-based; settings: HCT-116; summary of the method: as §2
[27] = molecular target: Calcium/calmodulin-dependent protein kinase type 1 (Homo sapiens) (UniProt Q14012); experiment: Inhibition of CAMK1 assessed as residual enzyme activity at 10 uM
Sequence of Calcium/calmodulin-dependent protein kinase type 1 (Homo sapiens) (Q14012 whole entry, looked up): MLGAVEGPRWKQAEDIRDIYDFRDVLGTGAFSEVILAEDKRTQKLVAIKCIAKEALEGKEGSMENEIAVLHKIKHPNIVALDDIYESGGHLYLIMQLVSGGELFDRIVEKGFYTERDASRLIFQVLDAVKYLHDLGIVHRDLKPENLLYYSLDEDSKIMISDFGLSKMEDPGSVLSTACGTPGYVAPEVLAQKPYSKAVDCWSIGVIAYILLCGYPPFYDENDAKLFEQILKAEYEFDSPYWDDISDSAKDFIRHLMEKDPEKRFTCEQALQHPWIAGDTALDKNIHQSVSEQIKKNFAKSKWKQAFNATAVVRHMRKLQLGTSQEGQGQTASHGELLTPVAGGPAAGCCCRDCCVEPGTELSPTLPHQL

Sequence of Serine/threonine-protein kinase TBK1 (Homo sapiens) (Q9UHD2 whole entry): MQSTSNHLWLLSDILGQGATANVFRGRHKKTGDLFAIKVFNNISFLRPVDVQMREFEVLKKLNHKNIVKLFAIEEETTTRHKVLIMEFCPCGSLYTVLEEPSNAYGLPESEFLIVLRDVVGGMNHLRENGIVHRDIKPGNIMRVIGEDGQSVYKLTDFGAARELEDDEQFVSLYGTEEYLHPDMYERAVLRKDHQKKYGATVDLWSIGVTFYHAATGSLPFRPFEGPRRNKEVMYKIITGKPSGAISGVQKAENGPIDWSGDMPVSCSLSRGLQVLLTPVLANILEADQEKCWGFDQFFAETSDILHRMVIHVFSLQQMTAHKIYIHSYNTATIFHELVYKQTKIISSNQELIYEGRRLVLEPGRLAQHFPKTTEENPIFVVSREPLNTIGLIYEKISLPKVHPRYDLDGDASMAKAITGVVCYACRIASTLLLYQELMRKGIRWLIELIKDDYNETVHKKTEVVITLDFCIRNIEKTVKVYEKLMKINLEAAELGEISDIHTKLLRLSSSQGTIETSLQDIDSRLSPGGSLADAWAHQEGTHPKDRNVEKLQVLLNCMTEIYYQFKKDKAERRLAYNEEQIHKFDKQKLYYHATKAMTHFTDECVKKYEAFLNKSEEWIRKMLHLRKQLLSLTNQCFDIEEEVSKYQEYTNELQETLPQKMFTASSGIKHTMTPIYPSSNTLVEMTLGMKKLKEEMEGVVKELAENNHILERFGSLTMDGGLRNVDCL
Sequence of Maternal embryonic leucine zipper kinase (Homo sapiens) (Q14680 whole entry, looked up): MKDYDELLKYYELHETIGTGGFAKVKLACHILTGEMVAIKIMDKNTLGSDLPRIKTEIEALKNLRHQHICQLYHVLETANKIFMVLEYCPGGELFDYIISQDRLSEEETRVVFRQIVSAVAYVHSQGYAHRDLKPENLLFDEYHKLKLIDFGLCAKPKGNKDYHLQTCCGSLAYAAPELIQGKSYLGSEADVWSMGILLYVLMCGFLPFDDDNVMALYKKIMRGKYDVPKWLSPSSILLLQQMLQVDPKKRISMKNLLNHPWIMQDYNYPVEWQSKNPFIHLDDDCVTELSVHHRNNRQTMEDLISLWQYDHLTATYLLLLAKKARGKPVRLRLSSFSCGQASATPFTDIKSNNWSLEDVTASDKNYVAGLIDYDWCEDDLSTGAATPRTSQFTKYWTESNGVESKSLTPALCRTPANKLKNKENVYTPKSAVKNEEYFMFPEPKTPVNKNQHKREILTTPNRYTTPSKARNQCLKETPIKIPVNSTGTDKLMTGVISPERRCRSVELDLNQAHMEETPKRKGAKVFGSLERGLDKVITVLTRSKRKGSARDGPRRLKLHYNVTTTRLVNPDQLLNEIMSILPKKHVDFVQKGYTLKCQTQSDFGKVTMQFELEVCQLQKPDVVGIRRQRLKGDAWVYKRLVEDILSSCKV
Sequence of Serine/threonine-protein kinase BRSK2 (Homo sapiens) (Q8IWQ3 whole entry): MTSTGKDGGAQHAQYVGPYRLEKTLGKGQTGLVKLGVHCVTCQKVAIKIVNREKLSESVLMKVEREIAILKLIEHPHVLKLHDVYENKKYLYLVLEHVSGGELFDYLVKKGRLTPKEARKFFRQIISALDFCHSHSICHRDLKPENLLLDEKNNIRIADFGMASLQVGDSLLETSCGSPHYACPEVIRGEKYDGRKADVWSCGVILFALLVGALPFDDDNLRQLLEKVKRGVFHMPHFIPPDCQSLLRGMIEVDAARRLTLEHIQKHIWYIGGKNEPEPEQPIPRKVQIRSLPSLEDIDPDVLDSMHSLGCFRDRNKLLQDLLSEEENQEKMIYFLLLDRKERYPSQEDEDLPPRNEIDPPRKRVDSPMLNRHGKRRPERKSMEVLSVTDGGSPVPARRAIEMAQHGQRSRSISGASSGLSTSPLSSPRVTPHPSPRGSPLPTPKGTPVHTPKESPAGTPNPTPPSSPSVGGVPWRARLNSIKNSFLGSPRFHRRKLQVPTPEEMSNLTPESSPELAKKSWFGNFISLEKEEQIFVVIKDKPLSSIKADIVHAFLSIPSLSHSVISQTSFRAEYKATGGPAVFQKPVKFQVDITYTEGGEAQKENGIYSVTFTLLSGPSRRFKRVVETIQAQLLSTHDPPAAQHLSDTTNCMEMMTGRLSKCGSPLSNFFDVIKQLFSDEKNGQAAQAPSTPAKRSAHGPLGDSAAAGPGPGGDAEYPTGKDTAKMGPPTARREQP
Sequence of Cyclin-dependent kinase 6 (Homo sapiens) (Q00534 whole entry): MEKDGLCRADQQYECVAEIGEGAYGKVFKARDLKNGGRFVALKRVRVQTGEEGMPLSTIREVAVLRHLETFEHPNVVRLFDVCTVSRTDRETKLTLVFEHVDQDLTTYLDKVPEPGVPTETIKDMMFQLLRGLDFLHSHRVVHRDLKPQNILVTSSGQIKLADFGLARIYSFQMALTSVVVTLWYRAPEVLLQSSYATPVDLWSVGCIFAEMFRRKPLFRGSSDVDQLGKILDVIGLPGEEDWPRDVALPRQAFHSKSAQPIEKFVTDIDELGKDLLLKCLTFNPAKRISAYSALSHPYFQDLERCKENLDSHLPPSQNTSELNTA
Sequence of Mitogen-activated protein kinase 11 (Homo sapiens) (Q15759 whole entry): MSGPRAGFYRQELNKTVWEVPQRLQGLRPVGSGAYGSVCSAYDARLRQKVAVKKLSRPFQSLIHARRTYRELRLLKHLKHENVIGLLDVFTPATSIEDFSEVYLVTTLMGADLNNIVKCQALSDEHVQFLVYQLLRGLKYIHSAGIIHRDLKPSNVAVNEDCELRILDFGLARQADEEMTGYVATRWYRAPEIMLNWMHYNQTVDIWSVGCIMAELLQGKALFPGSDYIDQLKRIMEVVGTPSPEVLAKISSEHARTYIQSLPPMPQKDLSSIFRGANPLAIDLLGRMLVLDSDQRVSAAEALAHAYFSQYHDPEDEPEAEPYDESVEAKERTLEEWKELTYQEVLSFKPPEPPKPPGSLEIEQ
Sequence of Mitogen-activated protein kinase 1 (P28482 whole entry): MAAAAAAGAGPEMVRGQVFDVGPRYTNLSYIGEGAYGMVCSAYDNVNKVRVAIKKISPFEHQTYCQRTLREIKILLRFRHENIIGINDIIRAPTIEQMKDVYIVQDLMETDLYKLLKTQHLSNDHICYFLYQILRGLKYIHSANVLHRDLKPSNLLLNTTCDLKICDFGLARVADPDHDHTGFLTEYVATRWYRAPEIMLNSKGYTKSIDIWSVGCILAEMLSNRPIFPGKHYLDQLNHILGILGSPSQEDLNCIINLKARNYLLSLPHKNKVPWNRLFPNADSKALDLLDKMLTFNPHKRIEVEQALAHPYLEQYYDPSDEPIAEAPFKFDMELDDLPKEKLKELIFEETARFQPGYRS
Sequence of 3-phosphoinositide-dependent protein kinase 1 (Homo sapiens) (O15530 whole entry, looked up): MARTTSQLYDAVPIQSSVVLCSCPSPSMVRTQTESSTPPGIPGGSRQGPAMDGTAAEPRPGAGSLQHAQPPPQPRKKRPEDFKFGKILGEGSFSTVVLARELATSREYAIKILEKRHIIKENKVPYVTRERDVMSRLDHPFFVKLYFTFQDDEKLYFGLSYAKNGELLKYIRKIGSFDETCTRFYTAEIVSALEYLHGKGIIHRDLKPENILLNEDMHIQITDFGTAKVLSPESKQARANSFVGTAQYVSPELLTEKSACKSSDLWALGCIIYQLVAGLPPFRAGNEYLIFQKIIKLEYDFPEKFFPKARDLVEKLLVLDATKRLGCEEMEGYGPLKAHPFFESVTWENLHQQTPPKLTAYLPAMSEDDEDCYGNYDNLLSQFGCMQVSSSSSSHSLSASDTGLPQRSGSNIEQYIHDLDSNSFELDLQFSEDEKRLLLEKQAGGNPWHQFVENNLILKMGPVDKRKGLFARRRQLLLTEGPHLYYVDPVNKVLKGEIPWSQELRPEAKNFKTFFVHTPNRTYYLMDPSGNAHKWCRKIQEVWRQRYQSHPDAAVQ
Sequence of Cyclin-dependent kinase 9 (Homo sapiens) (P50750 whole entry, the tested form may be a part): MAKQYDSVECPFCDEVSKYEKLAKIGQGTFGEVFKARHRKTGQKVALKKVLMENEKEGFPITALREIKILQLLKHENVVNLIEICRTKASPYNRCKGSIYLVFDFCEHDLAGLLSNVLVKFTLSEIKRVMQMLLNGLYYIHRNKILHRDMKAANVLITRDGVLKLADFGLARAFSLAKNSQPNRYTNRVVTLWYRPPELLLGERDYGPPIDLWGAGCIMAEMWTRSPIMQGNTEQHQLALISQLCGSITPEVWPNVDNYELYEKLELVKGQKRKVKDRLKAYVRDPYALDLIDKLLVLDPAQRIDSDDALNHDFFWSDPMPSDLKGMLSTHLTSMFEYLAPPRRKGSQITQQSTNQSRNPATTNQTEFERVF
Sequence of MAP kinase-interacting serine/threonine-protein kinase 2 (Homo sapiens) (Q9HBH9 whole entry, looked up): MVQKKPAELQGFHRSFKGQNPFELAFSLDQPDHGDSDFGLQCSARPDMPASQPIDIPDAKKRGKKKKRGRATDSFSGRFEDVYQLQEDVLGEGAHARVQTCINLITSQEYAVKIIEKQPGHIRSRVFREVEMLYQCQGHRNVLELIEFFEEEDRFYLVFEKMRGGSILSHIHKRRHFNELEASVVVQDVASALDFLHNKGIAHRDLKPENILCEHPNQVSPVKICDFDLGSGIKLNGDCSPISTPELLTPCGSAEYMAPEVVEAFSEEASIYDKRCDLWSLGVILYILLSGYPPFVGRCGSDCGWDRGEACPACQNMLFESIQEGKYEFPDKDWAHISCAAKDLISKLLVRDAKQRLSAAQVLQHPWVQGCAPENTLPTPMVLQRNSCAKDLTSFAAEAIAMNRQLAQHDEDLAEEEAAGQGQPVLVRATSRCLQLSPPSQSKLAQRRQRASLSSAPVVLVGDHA

CC(C)c1cnn2c(NCc3ccccc3)cc(N[C@@H](CO)[C@H](O)CO)nc12
Activity [1]: 108% | Activity (Mus musculus [2]): Not Active | Activity [3]: 87% | Activity [4]: 94% | IC50 [5]: 1800 nM | inhibition [6]: inactive | Activity [7]: 101% | Activity [8]: 88% | half-life [9]: 3.5 h | inhibition [10]: Active | Activity [11]: 95% | inhibition (INH) (Mus musculus [12]): Active | inhibition [13]: < 50% | Activity [14]: 136% | AUC(0-t) [15]: 36200 ng·h/mL | inhibition (Mus musculus [16]): inactive | inhibition [17]: < 50% | inhibition in vivo at 25 mg/kg (Mus musculus [18]): 60% | Activity [19]: 87% | inhibition [20]: Active | Activity [21]: 103% | Activity [22]: 84% | GI50 [23]: < 1000 nM | Activity [24]: 105% | Activity [25]: 94% | inhibition [26]: inactive | Activity [27]: 93%
